Measured values from ChEMBL document CHEMBL3351896, “Small Molecule that Reverses Dexamethasone Resistance in T-cell Acute Lymphoblastic Leukemia (T-ALL)” (ACS Med Chem Lett, 2014).
Active and inactive are the calls of the source. The calls are words filed in the database; no cut-off is given here.

Assays:
[1] = Growth inhibition of human CUTLL1 cells in absence of 1 uM dexamethasone after 48 hrs by alamar blue assay; assay type: functional, cell-based; details: CUTLL1, 48 h
Outline: (§1)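 CUTLL1 cells given compound alone or with dexamethasone 1 μM. Growth inhibition measured by alamar blue after 48 h.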

[2] = Growth inhibition of human CUTLL1 cells in presence of 1 uM dexamethasone after 48 hrs by alamar blue assay; assay type: functional, cell-based; details: CUTLL1, 48 h; outline: as §1
[3] = test system: CUTLL1; test: Growth inhibition of human CUTLL1 cells at 12.5 to 50 uM in presence of 1 uM dexamethasone and 1 uM […] and glucocorticoid receptor antagonist RU486 after 24 hrs by alamar blue assay
[4] = test system: CUTLL1; test: Growth inhibition of human CUTLL1 cells with high GR expression levels after 48 hrs by alamar blue assay; assay type: functional, cell-based
Outline: (§2)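 Human CUTLL1 T-ALL cells engineered to express high (overexpressed) or low (knockdown) glucocorticoid receptor levels. Exposed to compound alone or with 1 μM dexamethasone. Alamar blue growth inhibition read after 48 h.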

[5] = test system: CUTLL1; test: Induction of PARP1 cleavage in human CUTLL1 cells at 1 uM after 24 hrs by western blotting method; assay type: functional, cell-based
[6] = test system: CUTLL1; test: Growth inhibition of human CUTLL1 cells with low GR expression levels after 48 hrs by alamar blue assay; assay type: functional, cell-based; outline: as §2
[7] = molecular target: T1, Gamma-secretase (Homo sapiens) (UniProt Q96BI3+Q9NZ42+Q8WW43+P49768+Q92542+P49810); test: Inhibition of gamma secretase in human CUTLL1 cells assessed as effect on NOTCH cleavage level at 100 nM after 24 hrs by Western blotting; assay type: cell-based
[8] = molecular target: T1, Gamma-secretase (Homo sapiens); test: Inhibition of gamma secretase in human CUTLL1 cells assessed as effect on NOTCH cleavage level at 100 nM in presence of 1 uM dexamethasone after 24 hrs by Western blotting; assay type: cell-based
Outline: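 Dexamethasone-resistant human T-ALL CUTLL1 cells were treated for 24 h with the gamma-secretase inhibitor at 100 nM together with dexamethasone at 1 μM. Intracellular NOTCH (ICN) protein was then measured by Western blot.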

SMILES | EC50 [1] [µM] | EC50 [2] [µM] | also measured
Nc1ncc(-c2ccncc2)cn1 | > 100 | > 100 | 
Nc1ncc(-c2ccccc2)c(C2CC2)n1 | > 100 | > 100 | 
Nc1ncc(-c2ccnc(-c3ccoc3)c2)c(C2CC2)n1 | > 100 | 16 | growth inhibition (GI) [3]: inactive
Cc1ncc(-c2ccncc2)c(C2CC2)n1 | > 100 | > 100 | 
Nc1ncc(-c2cccnc2)c(C2CC2)n1 | > 100 | > 100 | 
CC(C)c1nc(N)ncc1-c1ccncc1 | > 100 | > 100 | 
Nc1ncc(-c2ccncc2)c(-c2ccccc2)n1 | > 100 | > 100 | 
C=Cc1cnccc1-c1cnc(N)nc1C1CC1 | 30 | 29 | 
Nc1ncc(-c2ccccn2)c(C2CC2)n1 | > 100 | > 100 | 
Nc1ncc(-c2ccncc2-c2ccccc2)c(C2CC2)n1 | > 100 | > 100 | 
Nc1ncc(-c2ccncc2)c(-c2ccoc2)n1 | > 100 | > 100 | 
Nc1ncc(-c2ccnc3ccccc23)c(C2CC2)n1 | > 100 | > 100 | 
Cc1nc(N)ncc1-c1ccncc1 | > 100 | > 100 | 
Nc1ncc(-c2ccncc2-c2ccoc2)c(C2CC2)n1 | 28 | 28 | 
C[C@@H]1C[C@H]2[C@@H]3CCC4=CC(=O)C=C[C@]4(C)[C@@]3(F)[C@@H](O)C[C@]2(C)[C@@]1(O)C(=O)CO |  |  | growth inhibition (GI) [4]: Active; Activity [5]: inactive; growth inhibition (GI) [6]: inactive
COc1ccc(-c2cnc(N)nc2C2CC2)cc1 | > 100 | > 100 | 
Nc1ncc(-c2ccncc2)c(C2CCC2)n1 | > 100 | > 100 | 
C[C@H](NC(=O)Cc1cc(F)cc(F)c1)C(=O)N[C@H]1N=C(c2ccccc2)c2ccccc2N(C)C1=O |  |  | inhibition [7]: Active; inhibition [8]: Active
Nc1ncc(-c2ccc(F)cc2)c(C2CC2)n1 | > 100 | > 100 | 
Nc1ncc(-c2ccnc(Cl)c2)c(C2CC2)n1 | > 100 | > 100 | 
Nc1ncc(-c2ccnc(F)c2)c(C2CC2)n1 | > 100 | > 100 | 
Nc1ncc(-c2cc(Cl)nc(Cl)c2)c(C2CC2)n1 | 10 | 7.6 | 
